Measurements taken from ChEMBL document CHEMBL4052605, “Lissoclibadin 1, a Polysulfur Aromatic Alkaloid from the Indonesian Ascidian Lissoclinum cf. badium, Induces Caspase-Dependent Apoptosis in Human Colon Cancer Cells and Suppresses Tumor Growth in Nude Mice” (J Nat Prod, 2017).

Experiments:
Assay type in all cases: functional, cell-based
HCT-15 = assay: Antiproliferative activity against human HCT15 cells after 24 hrs by WST-1 assay; settings: HCT-15, 24 h
Method in brief: (§1)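 WST-1 viability assay. Cells seeded at 5 × 10^3 per well and grown 24 h, then given lissoclibadins at 0.1−40 μM (etoposide 1.0−100 μM) in triplicate for 24 h. WST-1 added and absorbance read 4 h later at 450 nm, background subtracted at 650 nm. Viability expressed as % of control; IC50 taken as 50% inhibition of viability. Three experiments, mean ± SD.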

HeLa S3 = assay: Antiproliferative activity against human HeLaS3 cells after 24 hrs by WST-1 assay; settings: HeLa S3, 24 h; method in brief: as §1
NCI-H28 = assay: Antiproliferative activity against human NCI-H28 cells after 24 hrs by WST-1 assay; settings: NCI-H28, 24 h; method in brief: as §1
MCF7 = assay: Antiproliferative activity against human MCF7 cells after 24 hrs by WST-1 assay; settings: MCF7, 24 h; method in brief: as §1

IC50 (HCT-15) | IC50 (HeLa S3) | SMILES | IC50 (NCI-H28) | IC50 (MCF7)
15.7 µM | 14.2 µM | COc1cc(CCN(C)C)c2c(c1O)SSc1c(CCN(C)C)cc(OC)c(O)c1SS2 [LISSOCLIBADIN 7] |  | 
4.9 µM | 6.3 µM | COc1c(OC)c2c(c(CCN(C)C)c1SC)SSc1c(CCN(C)C)c(SC)c(OC)c(OC)c1SSc1c(OC)c(OC)c(SC)c(CCN(C)C)c1SSc1c(CCN(C)C)c(SC)c(OC)c(OC)c1SS2 | 7.1 µM | 11.8 µM

SMILES | IC50 (HCT-15) | IC50 (HeLa S3) | IC50 (NCI-H28) | IC50 (MCF7)
COc1cc(CCN(C)C)c2c(c1O)SSSSS2 [ISOLISSOCLINOTOXIN B] | 4.2 µM | 5.9 µM | 6.4 µM | 6.4 µM
